Measured values published in ChEMBL document CHEMBL3351692, “Discovery and optimization of 1,3,5-trisubstituted pyrazolines as potent and highly selective allosteric inhibitors of protein kinase C-ζ” (J Med Chem, 2014).
Calls of active or inactive are those of the source. No cut-off for these calls is given here.

Columns and labels:
[1] = molecular target: Protein kinase C beta type (Homo sapiens) (UniProt P05771); experiment: Inhibition of human PKCbeta1 at 10 uM relative to control
[2] = molecular target: Serine/threonine-protein kinase Sgk1 (Homo sapiens) (UniProt O00141); experiment: Inhibition of human SGK1 at 10 uM relative to control
Sequence of Serine/threonine-protein kinase Sgk1 (Homo sapiens) (O00141 whole entry): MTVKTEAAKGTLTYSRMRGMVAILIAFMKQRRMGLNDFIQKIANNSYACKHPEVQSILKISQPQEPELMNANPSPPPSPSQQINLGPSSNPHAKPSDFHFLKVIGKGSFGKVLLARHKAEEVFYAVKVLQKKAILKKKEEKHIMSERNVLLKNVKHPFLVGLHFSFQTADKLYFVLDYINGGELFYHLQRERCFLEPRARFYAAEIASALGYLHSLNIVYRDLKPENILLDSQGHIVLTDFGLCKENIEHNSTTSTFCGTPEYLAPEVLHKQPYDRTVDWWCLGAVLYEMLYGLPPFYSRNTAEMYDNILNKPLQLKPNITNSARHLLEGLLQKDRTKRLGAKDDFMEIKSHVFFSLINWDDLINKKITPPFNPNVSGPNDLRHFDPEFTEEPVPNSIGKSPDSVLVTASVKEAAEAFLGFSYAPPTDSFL

[3] = molecular target: T1, Protein kinase C zeta type (Homo sapiens) (UniProt Q05513); experiment: Inhibition of PKCzeta (unknown origin) expressed in HEK293 cells assessed as reduction in specific activity for 6 hrs after 30 mins IGF-I stimulation by in serum free medium; format: cell-based
T1 sequence (whole entry): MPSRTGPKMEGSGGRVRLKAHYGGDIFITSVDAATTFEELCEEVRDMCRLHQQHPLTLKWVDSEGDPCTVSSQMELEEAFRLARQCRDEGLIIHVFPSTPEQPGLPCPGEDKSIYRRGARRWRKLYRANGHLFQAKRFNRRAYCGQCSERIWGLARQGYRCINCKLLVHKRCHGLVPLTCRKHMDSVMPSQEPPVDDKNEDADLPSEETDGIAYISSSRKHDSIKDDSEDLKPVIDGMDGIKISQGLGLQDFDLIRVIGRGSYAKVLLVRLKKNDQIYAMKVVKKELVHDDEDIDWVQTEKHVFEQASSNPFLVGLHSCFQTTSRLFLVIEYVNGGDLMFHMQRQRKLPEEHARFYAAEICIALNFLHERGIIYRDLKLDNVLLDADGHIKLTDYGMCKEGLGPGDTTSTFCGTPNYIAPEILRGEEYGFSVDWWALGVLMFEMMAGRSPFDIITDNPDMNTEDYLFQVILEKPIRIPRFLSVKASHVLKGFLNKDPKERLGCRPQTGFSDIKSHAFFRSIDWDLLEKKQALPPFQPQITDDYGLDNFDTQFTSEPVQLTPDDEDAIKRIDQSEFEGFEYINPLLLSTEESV
Outline: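 HEK293 cells transfected at 80% confluency with GST-PKCζ wild-type or V297L mutant plasmids. Next day switched to DMEM with 0.1% FCS and compound or DMSO for 6 h, then IGF-I 50 ng/mL final for 30 min at 37 °C. Lysed; GST-PKCζ pulled down on glutathione beads and eluted. 50 ng per reaction assayed for kinase activity with myelin basic protein as substrate. Triplicate treatments, two independent experiments.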

[4] = molecular target: Ribosomal protein S6 kinase beta-1 (Homo sapiens) (UniProt P23443); experiment: Inhibition of human p70S6K at 10 uM relative to control
[5] = molecular target: T1, Protein kinase C zeta type (Homo sapiens); experiment: Inhibition of PKCzeta in serum-starved human U937 cells assessed as inhibition of TNFalpha-stimulated activation loop phosphorylation at 2.5 to 5 uM by immunoblotting analysis; format: cell-based; settings: U-937
Outline: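 U937 cells in RPMI/10% FBS, serum-starved 24 h, treated with compound or DMSO for 1 h, then TNFα 50 ng/mL for 30 min. Whole-cell lysates separated by SDS–PAGE (10% gel) and immunoblotted for phospho-PKCζ/λ (Thr410/403), with β-actin as loading control. Near-infrared detection. Two separate experiments.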

[6] = molecular target: T2, Protein kinase C zeta type (Homo sapiens, UniProt Q05513); experiment: Inhibition of human PKCzeta assessed as phosphorylation reaction after 4 mins incubation by cell-free assay
T2 sequence (Q05513 whole entry): T1 sequence (whole entry)

[7] = molecular target: 3-phosphoinositide-dependent protein kinase 1 (Homo sapiens) (UniProt O15530); experiment: Inhibition of human PDK1 at 10 uM relative to control
Sequence of 3-phosphoinositide-dependent protein kinase 1 (Homo sapiens) (O15530 whole entry, looked up): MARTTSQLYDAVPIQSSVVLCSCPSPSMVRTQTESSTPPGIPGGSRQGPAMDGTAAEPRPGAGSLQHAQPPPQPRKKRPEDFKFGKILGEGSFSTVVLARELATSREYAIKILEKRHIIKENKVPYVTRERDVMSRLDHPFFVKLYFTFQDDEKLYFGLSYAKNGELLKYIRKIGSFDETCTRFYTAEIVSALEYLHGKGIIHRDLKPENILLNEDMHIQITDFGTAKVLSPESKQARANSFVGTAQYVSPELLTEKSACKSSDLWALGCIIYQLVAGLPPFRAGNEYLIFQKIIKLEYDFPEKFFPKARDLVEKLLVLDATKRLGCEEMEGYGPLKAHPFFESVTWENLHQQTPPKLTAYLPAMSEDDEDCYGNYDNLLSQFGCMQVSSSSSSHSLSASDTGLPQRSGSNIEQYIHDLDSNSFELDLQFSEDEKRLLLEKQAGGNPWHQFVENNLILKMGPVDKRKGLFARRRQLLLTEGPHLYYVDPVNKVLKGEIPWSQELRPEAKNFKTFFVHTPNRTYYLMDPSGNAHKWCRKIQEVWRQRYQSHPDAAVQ

[8] = molecular target: Protein kinase C epsilon type (Homo sapiens) (UniProt Q02156); experiment: Inhibition of human PKCepsilon at 10 uM relative to control
U-937 = experiment: Inhibition of Thr410 phosphorylation in serum-starved human U937 cells at 5 to 10 uM by immunoblotting analysis
[9] = molecular target: Protein kinase C eta type (Homo sapiens) (UniProt P24723); experiment: Inhibition of human PKCeta at 10 uM relative to control
[10] = molecular target: Protein kinase C alpha type (Homo sapiens) (UniProt P17252); experiment: Inhibition of human PKCalpha at 10 uM relative to control
RAW264.7 = experiment: Cytotoxicity against mouse RAW264.7 cells assessed as living cells at 7.5 uM by MTT assay; format: cell-based; settings: raw264.7, 7.5 µM
Outline: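 RAW 264.7 macrophages: MTT viability assay run in parallel with each nitrite (Griess) experiment, same cell line and same compound treatment conditions.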

[11] = molecular target: T2, Protein kinase C zeta type; experiment: Inhibition of PKCzeta in human U937 cells assessed as inhibition of TNFalpha-induced NF-kappaB activation by reporter gene assay; format: cell-based, U-937
[12] = molecular target: Protein kinase C delta type (Homo sapiens) (UniProt Q05655); experiment: Inhibition of human PKCdelta at 10 uM relative to control
Sequence of Protein kinase C delta type (Homo sapiens) (Q05655 whole entry, looked up): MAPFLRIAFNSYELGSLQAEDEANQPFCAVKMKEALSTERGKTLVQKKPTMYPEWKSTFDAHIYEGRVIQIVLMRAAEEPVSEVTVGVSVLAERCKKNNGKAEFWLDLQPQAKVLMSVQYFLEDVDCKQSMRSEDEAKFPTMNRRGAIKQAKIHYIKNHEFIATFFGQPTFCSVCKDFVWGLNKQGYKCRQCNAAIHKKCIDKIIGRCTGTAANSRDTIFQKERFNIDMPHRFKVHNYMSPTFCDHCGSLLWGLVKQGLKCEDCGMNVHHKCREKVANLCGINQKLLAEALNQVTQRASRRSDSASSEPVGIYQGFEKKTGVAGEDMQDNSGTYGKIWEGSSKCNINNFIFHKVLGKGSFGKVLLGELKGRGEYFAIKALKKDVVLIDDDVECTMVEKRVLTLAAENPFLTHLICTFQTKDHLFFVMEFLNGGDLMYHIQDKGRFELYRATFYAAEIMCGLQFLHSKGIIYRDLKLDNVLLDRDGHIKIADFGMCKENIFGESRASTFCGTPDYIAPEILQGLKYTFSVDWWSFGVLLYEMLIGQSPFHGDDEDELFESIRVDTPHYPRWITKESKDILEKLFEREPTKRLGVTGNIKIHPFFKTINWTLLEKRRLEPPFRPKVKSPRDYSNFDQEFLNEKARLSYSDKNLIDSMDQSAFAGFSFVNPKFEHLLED

[13] = molecular target: Protein kinase C gamma type (Homo sapiens) (UniProt P05129); experiment: Inhibition of human PKCgamma at 10 uM relative to control
[14] = molecular target: Ribosomal protein S6 kinase alpha-1 (Homo sapiens) (UniProt Q15418); experiment: Inhibition of human RSK1 at 10 uM relative to control
[15] = molecular target: T3, Nitric oxide synthase, inducible (Mus musculus) (UniProt P29477); experiment: Inhibition of iNOS induction in mouse RAW264.7 cells assessed as NO production at 7.5 uM; format: cell-based
T3 sequence (whole entry): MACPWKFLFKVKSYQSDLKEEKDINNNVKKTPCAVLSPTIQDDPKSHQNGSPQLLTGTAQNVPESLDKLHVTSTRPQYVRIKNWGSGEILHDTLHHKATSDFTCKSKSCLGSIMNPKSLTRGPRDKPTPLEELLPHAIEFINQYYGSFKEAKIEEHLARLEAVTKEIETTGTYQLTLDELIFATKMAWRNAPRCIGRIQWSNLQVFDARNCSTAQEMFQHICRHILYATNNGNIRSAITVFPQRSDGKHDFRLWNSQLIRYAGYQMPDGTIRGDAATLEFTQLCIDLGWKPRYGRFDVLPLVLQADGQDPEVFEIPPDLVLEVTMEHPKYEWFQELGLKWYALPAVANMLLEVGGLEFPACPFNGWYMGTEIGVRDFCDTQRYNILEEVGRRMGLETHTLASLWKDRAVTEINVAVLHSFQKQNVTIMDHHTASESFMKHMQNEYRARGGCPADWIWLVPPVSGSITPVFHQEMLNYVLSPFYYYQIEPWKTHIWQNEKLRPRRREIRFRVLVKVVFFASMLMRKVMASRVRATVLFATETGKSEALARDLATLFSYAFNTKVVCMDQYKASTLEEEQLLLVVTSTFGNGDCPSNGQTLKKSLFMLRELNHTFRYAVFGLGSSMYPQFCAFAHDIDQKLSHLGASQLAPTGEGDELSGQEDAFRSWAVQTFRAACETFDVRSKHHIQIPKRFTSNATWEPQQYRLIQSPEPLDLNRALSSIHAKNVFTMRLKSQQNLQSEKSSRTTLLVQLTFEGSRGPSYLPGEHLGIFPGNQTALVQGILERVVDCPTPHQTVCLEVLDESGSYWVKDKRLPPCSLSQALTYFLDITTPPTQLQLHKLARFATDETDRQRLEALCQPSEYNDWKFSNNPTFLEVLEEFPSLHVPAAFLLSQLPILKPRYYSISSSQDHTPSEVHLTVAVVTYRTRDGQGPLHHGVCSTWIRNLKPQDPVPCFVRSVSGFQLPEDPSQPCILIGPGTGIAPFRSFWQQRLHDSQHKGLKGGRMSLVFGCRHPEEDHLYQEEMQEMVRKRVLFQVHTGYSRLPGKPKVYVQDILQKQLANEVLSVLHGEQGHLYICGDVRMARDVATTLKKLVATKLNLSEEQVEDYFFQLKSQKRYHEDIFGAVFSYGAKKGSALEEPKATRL
Outline: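 RAW 264.7 cells seeded at 8 × 10⁴ per well in DMEM/10% FBS and grown 2 days. Then exposed to LPS with compound or DMSO for 20 h. Supernatant nitrite measured by Griess reaction (sulfanilamide/NED) at 550 nm minus 620 nm background, quantified against a sodium nitrite standard curve. At least four experiments in triplicate.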

[16] = molecular target: Ribosomal protein S6 kinase alpha-5 (Homo sapiens) (UniProt O75582); experiment: Inhibition of human MSK1 at 10 uM relative to control
Sequence of Ribosomal protein S6 kinase alpha-5 (Homo sapiens) (O75582 whole entry, looked up): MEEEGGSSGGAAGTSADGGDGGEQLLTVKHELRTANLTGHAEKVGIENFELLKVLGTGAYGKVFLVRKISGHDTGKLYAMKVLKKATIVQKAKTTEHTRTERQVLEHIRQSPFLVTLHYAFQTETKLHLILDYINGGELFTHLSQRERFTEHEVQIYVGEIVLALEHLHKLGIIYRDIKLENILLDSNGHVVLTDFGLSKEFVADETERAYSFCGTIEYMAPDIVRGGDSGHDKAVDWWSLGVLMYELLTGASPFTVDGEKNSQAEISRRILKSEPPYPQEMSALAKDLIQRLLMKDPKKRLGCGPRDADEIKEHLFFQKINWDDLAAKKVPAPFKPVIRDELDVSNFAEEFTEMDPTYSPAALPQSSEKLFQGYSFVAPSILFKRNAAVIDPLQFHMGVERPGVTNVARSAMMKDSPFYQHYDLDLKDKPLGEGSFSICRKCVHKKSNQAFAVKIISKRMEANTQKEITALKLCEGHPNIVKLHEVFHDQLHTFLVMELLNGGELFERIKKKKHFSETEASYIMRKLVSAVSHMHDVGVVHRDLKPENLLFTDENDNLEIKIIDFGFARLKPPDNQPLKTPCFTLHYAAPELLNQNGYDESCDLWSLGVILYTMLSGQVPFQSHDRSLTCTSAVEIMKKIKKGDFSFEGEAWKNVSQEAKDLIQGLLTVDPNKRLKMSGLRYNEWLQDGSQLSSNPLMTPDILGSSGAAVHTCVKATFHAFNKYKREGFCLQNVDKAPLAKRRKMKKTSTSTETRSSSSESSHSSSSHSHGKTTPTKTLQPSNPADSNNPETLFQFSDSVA

[17] = molecular target: Protein kinase C theta type (Homo sapiens) (UniProt Q04759); experiment: Inhibition of human PKCtheta at 10 uM relative to control
Sequence of Protein kinase C theta type (Homo sapiens) (Q04759 whole entry, looked up): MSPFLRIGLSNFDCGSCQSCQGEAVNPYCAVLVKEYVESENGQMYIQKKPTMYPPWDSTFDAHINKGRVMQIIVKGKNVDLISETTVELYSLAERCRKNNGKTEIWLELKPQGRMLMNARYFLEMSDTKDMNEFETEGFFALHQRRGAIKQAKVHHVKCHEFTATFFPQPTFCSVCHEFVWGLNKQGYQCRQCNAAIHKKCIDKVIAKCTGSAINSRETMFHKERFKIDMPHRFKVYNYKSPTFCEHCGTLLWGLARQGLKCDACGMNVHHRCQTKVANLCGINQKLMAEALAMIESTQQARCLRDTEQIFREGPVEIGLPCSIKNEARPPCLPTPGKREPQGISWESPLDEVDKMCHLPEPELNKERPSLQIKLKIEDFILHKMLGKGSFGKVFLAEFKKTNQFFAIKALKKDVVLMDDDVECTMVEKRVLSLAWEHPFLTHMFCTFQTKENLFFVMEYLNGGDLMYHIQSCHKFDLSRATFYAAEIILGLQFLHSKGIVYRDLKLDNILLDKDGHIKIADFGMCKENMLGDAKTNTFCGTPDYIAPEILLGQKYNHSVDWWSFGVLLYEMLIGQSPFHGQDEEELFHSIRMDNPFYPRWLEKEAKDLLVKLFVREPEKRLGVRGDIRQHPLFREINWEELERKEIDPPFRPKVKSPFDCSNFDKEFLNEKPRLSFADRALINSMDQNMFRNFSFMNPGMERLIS

[18] = molecular target: cAMP-dependent protein kinase catalytic subunit alpha (Homo sapiens) (UniProt P17612); experiment: Inhibition of human PKA at 10 uM relative to control

Sequence of Protein kinase C beta type (Homo sapiens) (P05771 2-671 limits assumed): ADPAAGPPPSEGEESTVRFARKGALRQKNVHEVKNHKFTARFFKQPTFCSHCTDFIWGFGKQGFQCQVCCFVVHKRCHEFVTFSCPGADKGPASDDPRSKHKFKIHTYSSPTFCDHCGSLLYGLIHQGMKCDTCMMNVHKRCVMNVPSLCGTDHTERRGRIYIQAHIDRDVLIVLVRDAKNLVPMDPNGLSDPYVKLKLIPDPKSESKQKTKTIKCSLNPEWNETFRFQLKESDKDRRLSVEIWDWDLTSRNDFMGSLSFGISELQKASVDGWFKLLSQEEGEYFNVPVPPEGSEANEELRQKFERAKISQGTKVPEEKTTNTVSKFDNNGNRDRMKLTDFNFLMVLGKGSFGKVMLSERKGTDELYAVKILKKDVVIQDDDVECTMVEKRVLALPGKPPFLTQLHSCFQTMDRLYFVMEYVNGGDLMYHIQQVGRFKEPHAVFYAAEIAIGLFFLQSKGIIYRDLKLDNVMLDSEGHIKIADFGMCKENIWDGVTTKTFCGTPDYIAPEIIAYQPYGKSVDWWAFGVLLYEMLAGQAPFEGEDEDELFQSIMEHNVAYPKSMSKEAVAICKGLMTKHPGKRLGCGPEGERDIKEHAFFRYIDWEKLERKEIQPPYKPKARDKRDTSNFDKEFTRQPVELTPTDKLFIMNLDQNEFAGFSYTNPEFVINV

inhibition [1]: inactive
inhibition [2]: 18%
inhibition [3]: Dose-dependent effect
inhibition [4]: inactive
inhibition [5]: Active
IC50 [6]: 300 nM
inhibition [7]: 8%
inhibition [8]: inactive
inhibition [9]: inactive
inhibition [10]: 4%
IC50 [11]: 2500 nM
inhibition [12]: inactive
inhibition [13]: 6%
inhibition [14]: 3%
inhibition [15]: 74%
inhibition [16]: inactive
inhibition [17]: inactive
inhibition [18]: inactive
Compound: CC(C)(C)C1=NN(c2cccc(Cl)c2)C(c2ccc(F)c(O)c2)C1 (stereo not given)
inhibition (U-937): Active
Activity (RAW264.7): Non-toxic
